m-calpain inh – inhibitors of pig calpain II, primary screen, biochemical, fluorogenic peptide substrate, 1536-well; purified calpain II, 30 min; inhibition, % at 16 µM; 0.37% of 220,000 active; AID 1236, 2008;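 active means inhibition above about 50%, limit read from the data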
Rad51 HR inh – human RAD51 strand exchange inhibitors, primary screen, biochemical, fluorescence; 0.085% of 200,000 active; inhibition, % at 10 µM; AID 1385, 2008; hRad51 DNA strand exchange, fluorescence dequenching; DNA repair protein RAD51 homolog 1 (Homo sapiens), Q06609;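 active means inhibition above 40% at the single screening dose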
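System: human Rad51 nucleoprotein filaments preassembled on unlabelled ssDNA. Reagent: labelled 47-mer dsDNA for strand exchange. Schedule: 30-min compound preincubation and 15-min exchange, both room temperature. Measured by: FRET fluorescence dequenching, excitation 485 nm, emission 520 nm. Read-out: Fluorescence-based percent inhibition, control- and blank-normalised. Benchmarks: plate controls and plate blanks.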
PMI act satM6P – human PMI activators, high substrate, primary screen, biochemical, fluorescence intensity, near-saturating mannose 6-phosphate; coupled PMI enzyme assay, resazurin fluorescence, 20 min; stronger effect = higher value; 1 = untreated enzyme, 0 = substrate-free blank; activation factor at 20 µM; 0.34% of 190,000 active; AID 1216, 2008;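 active means activation factor of 2 or more at 20 µM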
Target sequence (P34949 whole entry, looked up): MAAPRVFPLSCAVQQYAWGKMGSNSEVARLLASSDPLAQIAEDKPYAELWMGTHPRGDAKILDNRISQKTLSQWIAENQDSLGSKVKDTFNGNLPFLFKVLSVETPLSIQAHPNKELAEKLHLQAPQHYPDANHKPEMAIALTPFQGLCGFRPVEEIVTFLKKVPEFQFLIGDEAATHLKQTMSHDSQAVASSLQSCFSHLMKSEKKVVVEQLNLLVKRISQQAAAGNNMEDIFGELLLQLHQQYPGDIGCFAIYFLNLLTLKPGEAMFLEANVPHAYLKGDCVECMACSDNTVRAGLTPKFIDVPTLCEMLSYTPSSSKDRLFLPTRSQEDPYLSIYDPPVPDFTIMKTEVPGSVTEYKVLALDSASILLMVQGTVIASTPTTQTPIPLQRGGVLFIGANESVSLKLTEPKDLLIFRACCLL
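Test system: Human PMI in coupled enzyme assay | Input: 15 ng/mL PMI | Medium: HEPES-buffered pH 7.4 with magnesium and detergent | Compound: One concentration, 20 µM, in 1% DMSO | Incubation: Enzyme reaction with compound 20 min at room temperature | Detection: Diaphorase-driven resazurin-to-resorufin fluorescence, excitation 544, emission 590 nm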
PMI activator – activators of human PMI, primary screen, biochemical, fluorescence intensity, near-Km mannose 6-phosphate; Mannose-6-phosphate isomerase (Homo sapiens), P34949; purified human PMI, coupled resazurin fluorescence, 20 min; stronger effect = higher value; 1 = vehicle control, 0 substrate-free wells; activation factor at 20 µM; 0.005% of 190,000 active;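 active means activation factor of 2 or more at 20 µM, relative to plate controls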
Efa HMGR inh – inhibitors of E. faecalis class II HMGR, primary screen, biochemical, Enterococcus faecalis | 0.41% of 190,000 active | inhibition, % at 10 µM | HMG-CoA reductase (Enterococcus faecalis, mvaE) | purified E. faecalis HMGR, NADPH absorbance 340 nm kinetic;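 active means inhibition above a set limit, the median over all tested compounds plus 3 SD, cut at about 9.5% in these data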;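 further: enzyme runs in reverse so mevalonate oxidation gives rising NADPH absorbance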
A number is an active result; n = inactive; x = no result given. Only some compounds are listed: those with a hit (about 1.1% of all), similar ones and a draw of the others.

SMILES | m-calpain inh | Rad51 HR inh | PMI act satM6P | PMI activator | Efa HMGR inh
Cc1ccccc1C(=O)c1cccn1CC(=O)NC(C)c1ccc2c(c1)OCCO2 (stereo not given) | n | n | n | n | 12
Cc1ccsc1/C=C1/NC(=O)N(Cc2ccc(F)cc2)C1=O | n | n | n | n | 15
CNc1nc(-c2ccccc2)nc(-c2ccc(OC)cc2)c1C#N | n | n | n | n | 13
Cc1ccc(/C=N/Nc2cccc(C(=O)O)c2)s1 | n | n | n | n | n
CC(C)CCNC(=O)NC(=O)COC(=O)CNC(=O)C1CCCCC1 | n | n | n | n | n
ON1C(c2ccc(Cl)cc2Cl)N(O)[C@H]2CCCC[C@H]21 (stereo not given in full) | n | n | n | n | n
NNc1nc(-c2ccccc2)cs1 | n | n | 2 | n | n
Cc1ccc(S(=O)(=O)N=Nc2c(O)[nH]c3ccccc23)cc1 | n | n | 2.4 | 2.2 | n
CC1=NN(c2ccc(N)cc2)C(=O)C1 | n | n | 2 | n | n
O=C(CSc1nc2ccccc2s1)NNC(=O)Nc1ccc(Cl)c(Cl)c1 | n | n | n | n | n
COc1ccc(/C=C/C(=O)NC(=S)NNC(=O)c2ccco2)cc1 | n | n | n | n | 9.8
CC1=NN(c2ccc(S(=O)(=O)O)cc2C)C(=O)C1 | n | n | 2.4 | n | n
COC(=O)C1=C(C)OC(N)=C(C#N)C1c1ccccc1 (stereo not given) | n | n | n | n | n
COCCN1Cc2cc3cc(C)ccc3nc2SC1=Nc1ccc(OC)cc1 | n | n | n | n | n
Cc1ccc2nc3sc(C(=O)N4CCOCC4)c(N)c3cc2c1 | n | n | 2 | n | n
O=C(O)c1ccc(COc2ccccc2/C=C2/NC(=O)N(c3cccc(Cl)c3)C2=O)cc1 | n | x | n | n | n
Cc1ccc(NC(=O)c2cc(N3C(=O)C4CCCCC4C3=O)ccc2N2CCOCC2)cc1 (stereo not given) | 68 | n | n | n | n
Cc1cc(/C=C2/C(=N)N3C(=NC2=O)SN=C3S(C)(=O)=O)c(C)n1-c1ccc(F)cc1 | n | n | n | n | n
Cc1ccc(NC(=O)COc2cccc(/C=C3\SC(=S)N(CCC(=O)O)C3=O)c2)cc1Cl | 76 | n | x | x | x
c1ccc(-c2csc(Nc3ncccn3)n2)cc1 | n | n | n | n | n
CN(C)c1ncc(/C=C2/C(=O)NC(=S)N(C3CCCCC3)C2=O)cn1 | n | n | 2 | n | n
CC(CC(=O)NC(C)c1ccc2c(c1)OCCO2)c1ccccc1 (stereo not given) | n | n | n | n | n
O=C(NCc1cccnc1)c1ccccc1CCc1ccccc1 | 50 | n | n | n | n
CC1CCCC(NC(=O)CN(C)S(=O)(=O)c2cnc[nH]2)C1C (stereo not given) | n | n | n | n | 14
Cc1ccc2cc3c(N)c(C(=O)N4CC(=O)Nc5ccccc54)sc3nc2c1 | n | x | 2.1 | n | n
SMILES | m-calpain inh | Rad51 HR inh | PMI act satM6P | PMI activator | Efa HMGR inh
CCCN(CC(=O)Nc1ccccc1C)C(=O)CCl | n | n | n | n | n
CCOc1cc(/C=N/NC(=O)CNc2cccc(C)c2)ccc1OC(=O)c1ccccc1 | n | n | n | n | n
COc1ccc(/C=C/C(=O)NC(=S)Nc2ccc(C(=O)O)cc2)cc1 | 74 | n | n | n | n
CC12CN(NC(=O)c3ccccc3F)C3(C#N)CC1CCC23C (stereo not given) | n | n | n | n | n
CCCCNC(=S)NNC(=O)C12CC3CC(CC(C3)C1)C2 | n | 106 | n | n | n
O=C(O)c1ccccc1C(=O)NCc1cccnc1 | n | n | n | n | n
O=C(CCC(=O)c1ccc(F)cc1)Nc1ccccc1Cl | n | n | n | n | n
COc1ccc(-c2nc(=S)c3ccc4ccccc4c3[nH]2)cc1 | n | n | 2.3 | n | n
COc1ccc(-c2nc3ccccc3[nH]2)cc1 | n | n | n | n | n

From PubChem BioAssay
